Experiments:
[1] = system: α9E202Qα10; experiment: ACh-evoked currents, two-electrode voltage-clamp in X. laevis oocytes; type: cell-based, rat; conditions: 1 mM ACh; α9E202Qα10 mutant receptor
How it was run: (§1)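 Rat subunit cRNAs (0.01–1.0 ng in 50 nl water, 1:1 molar ratio when co-injected) were injected into stage V–VI X. laevis oocytes kept in Barth's solution at 18 °C. Oocytes were preloaded 3 h with 100 µM BAPTA-AM.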

[2] = system: homomeric α9 nAChR; conditions: cited from earlier work
[3] = system: α9^α10TM2TM3loop; experiment: ACh-evoked currents, two-electrode voltage-clamp in X. laevis oocytes; type: cell-based, rat; conditions: 1 mM ACh; α9^α10TM2TM3loop injected alone or co-injected with α9
How it was run: as §1

[4] = target: α9α10 nAChR (Rattus norvegicus, UniProt P43144+Q9JLB5); conditions: prolonged ACh application; cited from earlier work
[5] = target: α9α10^α9TM2TM3loop (Rattus norvegicus, UniProt P43144+Q9JLB5, A292S/P291A/S288I/S294N); experiment: ACh-evoked currents, two-electrode voltage-clamp in X. laevis oocytes; type: cell-based; conditions: prolonged (1 min) ACh application
[6] = system: α9E72Qα10; experiment: ACh-evoked currents, two-electrode voltage-clamp in X. laevis oocytes; type: cell-based, rat; conditions: 1 mM ACh; α9E72Qα10 mutant receptor
How it was run: as §1

Sequence of α9α10^α9TM2TM3loop (P43144 26-479, stated change not applied): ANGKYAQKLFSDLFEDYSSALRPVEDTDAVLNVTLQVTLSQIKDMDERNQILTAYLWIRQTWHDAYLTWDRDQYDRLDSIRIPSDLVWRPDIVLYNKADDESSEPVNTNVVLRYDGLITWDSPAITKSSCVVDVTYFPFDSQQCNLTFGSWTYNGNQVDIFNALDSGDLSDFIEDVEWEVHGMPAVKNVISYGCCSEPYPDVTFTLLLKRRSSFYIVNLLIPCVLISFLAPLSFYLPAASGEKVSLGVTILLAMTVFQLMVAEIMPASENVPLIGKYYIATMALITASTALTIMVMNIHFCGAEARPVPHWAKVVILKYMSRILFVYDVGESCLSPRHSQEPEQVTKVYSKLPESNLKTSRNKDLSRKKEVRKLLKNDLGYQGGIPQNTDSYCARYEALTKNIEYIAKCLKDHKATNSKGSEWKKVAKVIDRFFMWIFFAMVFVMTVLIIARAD
Sequence of α9α10^α9TM2TM3loop (Q9JLB5 25-447 S288I/P291A/A292S/S294N): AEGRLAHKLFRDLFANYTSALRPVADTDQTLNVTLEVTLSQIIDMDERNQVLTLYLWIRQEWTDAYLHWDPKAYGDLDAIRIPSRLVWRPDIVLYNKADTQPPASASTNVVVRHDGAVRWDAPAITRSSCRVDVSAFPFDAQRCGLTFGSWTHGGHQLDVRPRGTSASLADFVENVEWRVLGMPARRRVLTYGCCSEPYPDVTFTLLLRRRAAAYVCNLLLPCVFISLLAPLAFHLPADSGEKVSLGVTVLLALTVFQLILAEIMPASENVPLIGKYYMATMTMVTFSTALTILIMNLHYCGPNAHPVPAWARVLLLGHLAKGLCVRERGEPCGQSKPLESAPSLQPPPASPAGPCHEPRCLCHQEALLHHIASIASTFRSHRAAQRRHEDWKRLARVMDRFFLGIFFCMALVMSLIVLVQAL
Sequence of α9α10 nAChR (P43144 26-479): as the sequence (P43144 26-479, stated change not applied) above
Sequence of α9α10 nAChR (Q9JLB5 25-447): as the sequence (Q9JLB5 25-447 S288I/P291A/A292S/S294N) above, with I264S, A267P, S268A, N270S counted along it

In the case of `CC(=O)OCC[N+](C)(C)C` [ACh, Acetylcholine], the “response to ACh (in words)” value [1] is given as “failed to respond”, the “maximal amplitude of responses” value ([2]; 100 µM ACh, absence of extracellular Ca^2+) is given as 182 ± 20 nA and the EC50 ([2]; ACh concentration-response, ref 45 (Verbitsky et al. 2000)) is given as 11.4 ± 0.8 µM. The “remaining current after 20 s of the peak response to ACh” value (from here on “remaining current after 20 s”) ([2]; prolonged application of a high ACh concentration) was 94.9 ± 1.6%, the “response to ACh (in words)” value [3] was “did not render functional receptors” and the “remaining current after 20 s” value [4] was 57.1 ± 4.3%. For the same compound, the “remaining current after 20 s” value [5] was 61.9 ± 4.6% and the “response to ACh (in words)” value [6] was “failed to respond”.

Reference: paper PMC11335262 (Cellular and Molecular Life Sciences: CMLS, 2024)
